Laboratory results as given in ChEMBL document CHEMBL1158468, “Synthesis, structure-activity relationships, and in vivo evaluation of N3-phenylpyrazinones as novel corticotropin-releasing factor-1 (CRF1) receptor antagonists” (J Med Chem, 2009).
Blank lines part the entries; values can stand above or below the compound they belong to. Activity calls are given as the source filed them. The rule behind the calls is not given here.

Columns and labels:
[1] = target: T1, Corticotropin-releasing factor receptor 1 (Rattus norvegicus, UniProt P35353); assay: Displacement of [125I]Tyr-ovine-CRF from CRF1 receptor in rat frontal cortex homogenate by gamma counting; format: tissue-based
T1 sequence (P35353 whole entry): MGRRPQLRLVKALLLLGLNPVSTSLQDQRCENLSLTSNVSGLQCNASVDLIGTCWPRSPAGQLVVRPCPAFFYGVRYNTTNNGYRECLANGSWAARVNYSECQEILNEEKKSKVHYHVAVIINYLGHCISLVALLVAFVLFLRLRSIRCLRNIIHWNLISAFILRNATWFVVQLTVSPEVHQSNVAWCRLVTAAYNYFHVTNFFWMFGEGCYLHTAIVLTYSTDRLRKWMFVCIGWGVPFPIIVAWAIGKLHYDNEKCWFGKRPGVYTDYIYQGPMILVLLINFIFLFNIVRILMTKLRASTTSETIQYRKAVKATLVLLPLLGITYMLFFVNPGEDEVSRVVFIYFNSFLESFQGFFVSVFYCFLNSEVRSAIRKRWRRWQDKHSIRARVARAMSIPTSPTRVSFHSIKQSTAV
How it was run: (§1)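 Washed homogenates of frozen rat frontal cortex (CRF1, 25 μg/well) or porcine choroid plexus (CRF2, 10 μg/well) in 50 mM Hepes pH 7.0, 10 mM MgCl2, 2 mM EGTA, protease inhibitors, 0.005% Triton X-100. Ligand 150 pM 125I-ovine-CRF (CRF1) or 100 pM 125I-sauvagine (CRF2). Incubation 2 h at 21 °C, then filtration and gamma counting. Nonspecific binding: 1 μM CRF1 reference antagonist or 1 μM α-helical CRF(9-41). IC50 from 5- or 10-point curves by nonlinear regression.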

[2] = (§2) Displacement of [125I]sauvagine from CRF2 receptor in pig choroid plexus homogenate by gamma counting; format: tissue-based, Sus scrofa; how it was run: as §1
Sus scrofa = species on record: Sus scrofa; assay: as §2; format: tissue-based; how it was run: as §1
[3] = Octanol-water partition coefficient, log D at pH 7.4; format: physicochemical
[4] = target: T2, Corticotropin-releasing factor receptor 1 (Homo sapiens, UniProt P34998); assay: Antagonist activity at CRF1 receptor in human Y79 cells assessed as inhibition of CRF-stimulated cAMP production by HTRF method
T2 sequence (P34998 whole entry): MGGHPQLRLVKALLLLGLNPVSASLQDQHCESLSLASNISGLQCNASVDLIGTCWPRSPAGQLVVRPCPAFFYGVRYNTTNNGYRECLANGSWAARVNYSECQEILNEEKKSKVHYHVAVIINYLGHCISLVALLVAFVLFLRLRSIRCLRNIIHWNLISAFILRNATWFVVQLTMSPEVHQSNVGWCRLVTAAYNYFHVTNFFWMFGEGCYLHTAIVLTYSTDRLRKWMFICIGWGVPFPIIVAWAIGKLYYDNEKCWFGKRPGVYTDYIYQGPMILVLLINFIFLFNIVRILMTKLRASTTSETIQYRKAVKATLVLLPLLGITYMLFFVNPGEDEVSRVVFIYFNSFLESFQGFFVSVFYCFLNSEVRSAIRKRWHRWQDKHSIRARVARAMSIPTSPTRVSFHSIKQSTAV

[5] = Clearance in Sprague-Dawley rat at 2 mg/kg, iv; format: ADME, organism-based; design: dose 2 mg/kg, route intravenous; details: in vivo
How it was run: (§3)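 Male Sprague-Dawley rats; iv 2 mg/kg in PEG:ethanol 90:10 (v/v) at 1 mL/kg, or oral 10 mg/kg as 1% Tween 80 in 0.5% methylcellulose suspension at 3 mL/kg; n = 3 per route. Jugular catheter blood taken to 24 h postdose. Plasma was protein-precipitated with acetonitrile and assayed by LC/MS/MS.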

[6] = Volume of distribution at steady state in Sprague-Dawley rat at 2 mg/kg, iv; format: ADME, organism-based; design: dose 2 mg/kg, route intravenous; details: in vivo, read-out: Vdss; how it was run: as §3
[7] = Half life in Sprague-Dawley rat at 2 mg/kg, iv; format: ADME, organism-based; design: dose 2 mg/kg, route intravenous; details: in vivo; how it was run: as §3
[8] = AUC in Sprague-Dawley rat at 10 mg/kg, po; format: ADME, organism-based; design: dose 10 mg/kg, route oral; details: plasma; how it was run: as §3
[9] = Cmax in Sprague-Dawley rat at 10 mg/kg, po; format: ADME, organism-based; design: dose 10 mg/kg, route oral; details: in vivo; how it was run: as §3
[10] = Oral bioavailability in Sprague-Dawley rat at 10 mg/kg; format: ADME, organism-based; details: in vivo; how it was run: as §3
Rattus norvegicus [11] = assay: Hepatic blood flow in Sprague-Dawley rat at 2 mg/kg, iv; format: ADME, organism-based, Liver; design: dose 2 mg/kg, route intravenous; details: in vivo
[12] = Clearance in cynomolgus monkey at 2 mg/kg, iv; format: ADME, organism-based, Macaca fascicularis; design: dose 2 mg/kg, route intravenous; details: in vivo
How it was run: (§4)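 Cynomolgus monkeys, n = 3 per route. Iv dose 2 mg/kg in PEG:ethanol 90:10 (v/v), 1 mL/kg, sampled from jugular vein. Oral dose 10 mg/kg as suspension in 1% Tween in 0.5% methylcellulose, 3 mL/kg, sampled from femoral vein. Sampling to 24 h; plasma measured by LC/MS/MS.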

[13] = Volume of distribution at steady state in cynomolgus monkey at 2 mg/kg, iv; format: ADME, organism-based, Macaca fascicularis; design: dose 2 mg/kg, route intravenous; details: in vivo, read-out: Vdss; how it was run: as §4
[14] = Half life in cynomolgus monkey at 2 mg/kg, iv; format: ADME, organism-based, Macaca fascicularis; design: dose 2 mg/kg, route intravenous; details: in vivo; how it was run: as §4
[15] = AUC in cynomolgus monkey at 10 mg/kg, po; format: ADME, organism-based, Macaca fascicularis; design: dose 10 mg/kg, route oral; details: plasma; how it was run: as §4
[16] = Cmax in cynomolgus monkey at 10 mg/kg, po; format: ADME, organism-based, Macaca fascicularis; design: dose 10 mg/kg, route oral; details: in vivo; how it was run: as §4
[17] = Oral bioavailability in cynomolgus monkey at 10 mg/kg; format: ADME, organism-based, Macaca fascicularis; details: in vivo; how it was run: as §4
Rattus norvegicus [18] = assay: Plasma concentration in Sprague-Dawley rat at 1 mg/kg, po; format: ADME, organism-based; design: dose 1 mg/kg, route oral; details: in vivo
Rattus norvegicus [19] = assay: Plasma concentration in Sprague-Dawley rat at 3 mg/kg, po; format: ADME, organism-based; design: dose 3 mg/kg, route oral; details: in vivo
Rattus norvegicus [20] = assay: Plasma concentration in Sprague-Dawley rat at 10 mg/kg, po; format: ADME, organism-based; design: dose 10 mg/kg, route oral; details: in vivo
Rattus norvegicus [21] = assay: Free plasma concentration in Sprague-Dawley rat at 1 mg/kg, po; format: ADME, organism-based; design: dose 1 mg/kg, route oral; details: in vivo
Rattus norvegicus [22] = assay: Free plasma concentration in Sprague-Dawley rat at 3 mg/kg, po; format: ADME, organism-based; design: dose 3 mg/kg, route oral; details: in vivo
Rattus norvegicus [23] = assay: Free plasma concentration in Sprague-Dawley rat at 10 mg/kg, po; format: ADME, organism-based; design: dose 10 mg/kg, route oral; details: in vivo
[24] = Unbound fraction in rat plasma after 3 hrs by equilibrium dialysis method; format: ADME, cell-free
How it was run: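 Rat plasma spiked with compound, then equilibrium-dialysed against isotonic phosphate buffer for 3 h at 37 °C. Compound in the plasma and buffer samples was quantified by LC/MS/MS after acetonitrile protein precipitation with internal standard. Unbound fraction was taken as the buffer-to-plasma concentration ratio.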

Rattus norvegicus [25] = assay: Ex vivo displacement of [125I-Tyro]-sauvagine from CRF1 receptor in Sprague-Dawley rat parietal cortex at 1 mg/kg, po by autoradiography; format: functional
How it was run: (§5)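 Brains from orally dosed rats taken after the defensive withdrawal test. 20 μm cryostat sections preincubated 1 min, then incubated 20 min at 22–24 °C with 0.15–0.20 nM [125I-Tyro]sauvagine in 50 mM HEPES pH 7.2 buffer. Nonspecific binding from vehicle sections with 1 μM reference CRF1 antagonist. Parietal cortex occupancy read by autoradiography and computed relative to vehicle specific binding.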

Rattus norvegicus [26] = assay: Ex vivo displacement of [125I-Tyro]-sauvagine from CRF1 receptor in Sprague-Dawley rat parietal cortex at 3 mg/kg, po by autoradiography; format: functional; how it was run: as §5
Rattus norvegicus [27] = assay: Ex vivo displacement of [125I-Tyro]-sauvagine from CRF1 receptor in Sprague-Dawley rat parietal cortex at 10 mg/kg, po by autoradiography; format: functional; how it was run: as §5
Rattus norvegicus [28] = assay: Anxiolytic activity in Sprague-Dawley rat assessed as decrease in latency to exit dark chamber at 1 mg/kg, po after 1 hr by defensive withdrawal test; format: functional; design: scale not given: the % may be the effect or the level left
How it was run: (§6)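 Male Sprague-Dawley rats (180–300 g), dosed po 1 h before testing in 0.25% methylcellulose suspension (bead-milled), 2 mL/kg. Blind observer recorded the latency to leave a dark chamber placed in an illuminated open field (all four paws out) over 15 min. ANOVA with Fisher's LSD, p < 0.05.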

Rattus norvegicus [29] = assay: Anxiolytic activity in Sprague-Dawley rat assessed as decrease in latency to exit dark chamber at 3 mg/kg, po after 1 hr by defensive withdrawal test; format: functional; design: scale not given: the % may be the effect or the level left; how it was run: as §6
Rattus norvegicus [30] = assay: Anxiolytic activity in Sprague-Dawley rat assessed as decrease in latency to exit dark chamber at 10 mg/kg, po after 1 hr by defensive withdrawal test; format: functional; design: scale not given: the % may be the effect or the level left; how it was run: as §6
Rattus norvegicus [31] = assay: Anxiolytic activity in po dosed Sprague-Dawley rat assessed as minimal effective dose by defensive withdrawal test; format: functional; details: read-out: MED; how it was run: as §6

Compound: COC[C@H](C)n1cc(Cl)nc(Nc2cc(C)c(OC)cc2C)c1=O
IC50 [1]: 5.8 nM

Compound: COc1ccc(Nc2nc(C)cn([C@H](C)C3CC3)c2=O)c(C(F)(F)F)n1
IC50 [1]: 3.8 nM

Compound: CCC(CC)Cn1cc(Cl)nc(Nc2cc(C)c(OC)cc2C)c1=O
IC50 [1]: 76 nM

Compound: CC[C@H](C1CC1)n1cc(Cl)nc(N(CC)c2c(C)cc(C)cc2C)c1=O
IC50 [1]: 4.6 nM

Compound: Cc1cc(C)c(Nc2nc(Cl)cn([C@@H](CO)C3CC3)c2=O)c(C)c1
IC50 [1]: 35 nM

Compound: CCC(C1CC1)n1cc(Cl)nc(Nc2c(Cl)cc(C#N)cc2Cl)c1=O (single isomer, unassigned)
IC50 [1]: 2.8 nM

Compound: CCc1cn([C@H](C)C2CC2)c(=O)c(Nc2ccc(OC)nc2C(F)(F)F)n1
IC50 [1]: 180 nM

Compound: CC[C@H](C1CC1)n1cc(Cl)nc(Nc2ccc(Cl)cc2)c1=O
IC50 [1]: 180 nM

Compounds with a lower IC50 [1], results first:

IC50 [1]: 0.26 nM
IC50 [2]: > 10000 nM
Activity (Sus scrofa): inactive
logD [3]: 4.35
IC50 [4]: 1.9 nM
clearance [5]: 170 mL/min/kg
Vd [6]: 97 L/kg
half-life [7]: 18 h
AUC [8]: 0.36 µM·h
Cmax [9]: 52 nM
bioavailability [10]: 14%
QH (Rattus norvegicus [11]): 55 mL/min/kg
clearance [12]: 21 mL/min/kg
Vd [13]: 7.7 L/kg
half-life [14]: 9.3 h
AUC [15]: 0.41 µM·h
Cmax [16]: 32 nM
bioavailability [17]: 2%
concentration (Rattus norvegicus [18]): 4.9 nM
concentration (Rattus norvegicus [19]): 14 nM
concentration (Rattus norvegicus [20]): 76 nM
Cp(f) (Rattus norvegicus [21]): 0.1 nM
Cp(f) (Rattus norvegicus [22]): 0.29 nM
Cp(f) (Rattus norvegicus [23]): 1.6 nM
fraction unbound at 3 h [24]: 0.021
Compound: COC[C@@H](C1CC1)n1cc(Cl)nc(Nc2cc(C)c(OC)cc2C)c1=O
Activity (Rattus norvegicus [25]): 37%
Activity (Rattus norvegicus [26]): 72%
Activity (Rattus norvegicus [27]): 94%
Activity (Rattus norvegicus [28]): <5%
Activity (Rattus norvegicus [29]): 60%
Activity (Rattus norvegicus [30]): 65%
minimal effective dose (Rattus norvegicus [31]): 3 mg/kg

IC50 [1]: 1.2 nM
Compound: CC[C@H](C1CC1)n1cc(Cl)nc(Nc2c(Cl)cc(C#N)cc2Cl)c1=O

IC50 [1]: 1.3 nM
Compound: COC[C@@H](C1CC1)n1cc(Cl)nc(Nc2c(C)cc(C)cc2C)c1=O

IC50 [1]: 0.62 nM
Compound: CCCC(CCC)n1cc(Cl)nc(Nc2cc(C)c(OC)cc2C)c1=O
